Source: ChEMBL document CHEMBL1142175, “Activities of antimicrobial peptides and synergy with enrofloxacin against Mycoplasma pulmonis” (2007)
≈ marks a conversion by molar mass, not a printed value. Calls of active or inactive are those of the source. The calls are words filed in the database; no cut-off is given here. Starred links: 1 amine or outer side, 2 acyl side, 3 side chain; linkers in the order of their positions; H or OH if unused. Positions of bridges follow the written chain, without caps; N, C: chain ends. Non-standard residues stand in square brackets, D forms with d. Residues, ends and D or L forms follow the SMILES beside them. X1 = CC(C)CCCCCCCCC[C@H](CC(=O)[*:1])O[*:2]; Orn = NCCC[C@H](N)C(=O)O

Key:
Mycoplasma pulmonis [1] = experiment: Antibacterial activity against 10^6 CFU/ml Mycoplasma pulmonis MpUR1.1 assessed as viable cell count after 2 hrs; format: functional; details: Mycoplasmopsis pulmonis
Summary of the method: (§1)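 For bactericidal testing, cells were exposed to peptides for 2 h or enrofloxacin for 24 h, then plated on solid medium at 37°C under anaerobic conditions. Colonies were read after 4 to 5 days. MBC was the lowest concentration killing 99.9% of cells. Triplicate.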

Mycoplasma pulmonis [2] = experiment: Antibacterial activity against 10^6 CFU/ml log-phase Mycoplasma pulmonis MpUR1.1 assessed as viable cell count at 0.4 uM after 1 hr relative to control; format: functional, Mycoplasmopsis pulmonis
Summary of the method: (§2)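 Time-kill on log-phase cells, about 10^6 CFU/ml in Hayflick broth, exposed to a single drug concentration at 37°C. Aliquots were taken at 1, 2 or 24 h, serially diluted and plated for viable counts. Counts were expressed as percent of the untreated culture. Values are the mean of two independent experiments.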

Mycoplasma pulmonis [3] = experiment: Antibacterial activity against 10^6 CFU/ml growth-phase Mycoplasma pulmonis MpUR1.1 assessed as viable cell count after 2 hrs relative to control; format: functional; details: Mycoplasmopsis pulmonis; summary of the method: as §2
Mycoplasma pulmonis [4] = experiment: Antibacterial activity against 10^6 CFU/ml Mycoplasma pulmonis MpUR1.1 after 48 hrs; format: functional; details: Mycoplasmopsis pulmonis
Summary of the method: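 Mycoplasmas seeded at 10^6 CFU/ml in Hayflick medium with 5% horse serum, with twofold serial drug dilutions (0.4 to 100 µM). Growth was followed by phenol red colour change. MIC was the lowest concentration giving complete growth inhibition at 48 h. Triplicate.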

Mycoplasma pulmonis [5] = experiment: Antibacterial activity against 10^6 CFU/ml log-phase Mycoplasma pulmonis MpUR1.1 assessed as viable cell count at 0.4 uM after 24 hrs relative to control; format: functional, Mycoplasmopsis pulmonis; summary of the method: as §2
Mycoplasma pulmonis [6] = experiment: Ratio of MBC to MIC for Mycoplasma pulmonis MpUR1.1; format: functional, Mycoplasmopsis pulmonis
Summary of the method: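 MIC came from broth microdilution at 10^6 CFU/ml in Hayflick medium with 5% horse serum. Twofold dilutions ran from 0.4 to 100 µM, with phenol red read-out at 48 h. MBC came from plating after exposure (peptides 2 h, enrofloxacin 24 h) on solid medium at 37°C under anaerobic conditions. MBC was the concentration killing 99.9% of cells, with colonies read at 4 to 5 days.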

Mycoplasma pulmonis [7] = experiment: Antibacterial activity against 10^6 CFU/ml log-phase Mycoplasma pulmonis MpUR1.1 assessed as viable cell count at 6.25 uM after 1 hr relative to control; format: functional, Mycoplasmopsis pulmonis; summary of the method: as §2
Mycoplasma pulmonis [8] = experiment: Antibacterial activity against 10^6 CFU/ml log-phase Mycoplasma pulmonis MpUR1.1 assessed as viable cell count at 6.25 uM after 24 hrs relative to control; format: functional, Mycoplasmopsis pulmonis; summary of the method: as §2
Mycoplasma pulmonis [9] = experiment: Antibacterial activity against 10^6 CFU/ml Mycoplasma pulmonis MpUR1.1 assessed as viable cell count after 24 hrs; format: functional; details: Mycoplasmopsis pulmonis; summary of the method: as §1
Mycoplasma pulmonis [10] = experiment: Antibacterial activity against 10^6 CFU/ml log-phase Mycoplasma pulmonis MpUR1.1 assessed as viable cell count at 3.12 uM after 1 hr relative to control; format: functional, Mycoplasmopsis pulmonis; summary of the method: as §2
Mycoplasma pulmonis [11] = experiment: Antibacterial activity against 10^6 CFU/ml log-phase Mycoplasma pulmonis MpUR1.1 assessed as viable cell count at 3.12 uM after 24 hrs relative to control; format: functional, Mycoplasmopsis pulmonis; summary of the method: as §2
Mycoplasma pulmonis [12] = experiment: Antibacterial activity against 10^6 CFU/ml log-phase Mycoplasma pulmonis MpUR1.1 assessed as viable cell count at 25 uM after 24 hrs relative to control; format: functional, Mycoplasmopsis pulmonis; summary of the method: as §2
Mycoplasma pulmonis [13] = experiment: Antibacterial activity against 10^6 CFU/ml log-phase Mycoplasma pulmonis MpUR1.1 assessed as viable cell count at 25 uM after 1 hr relative to control; format: functional, Mycoplasmopsis pulmonis; summary of the method: as §2

| SMILES | MBC (Mycoplasma pulmonis [1]) | Activity (Mycoplasma pulmonis [2]) | Activity (Mycoplasma pulmonis [3]) | MIC (Mycoplasma pulmonis [4]) | Activity (Mycoplasma pulmonis [5]) | Ratio (Mycoplasma pulmonis [6]) | Activity (Mycoplasma pulmonis [7]) | Activity (Mycoplasma pulmonis [8]) | MBC (Mycoplasma pulmonis [9]) | Activity (Mycoplasma pulmonis [10]) | Activity (Mycoplasma pulmonis [11]) | Activity (Mycoplasma pulmonis [12]) | Activity (Mycoplasma pulmonis [13]) |
| --- | --- | --- | --- | --- | --- | --- | --- | --- | --- | --- | --- | --- | --- |
| CCCCCC[C@H]1OC(=O)CNC(=O)[C@H]([C@H](C)O)NC(=O)[C@H](CO)NC(=O)[C@H]([C@H](C)CC)NC(=O)[C@H](CC(C)C)N(C)C(=O)[C@@H]1C | 8.2 µg/mL (≈ 12.5 µM) | 68% | Active | 0.26 µg/mL (≈ 0.396 µM) | 0.05% | 31 | – | – | – | – | – | – | – |
| CC(=O)NC(C)(C)C(=O)N1CCC[C@H]1C(=O)NC(C)(C)C(=O)N[C@@H](C)C(=O)NC(C)(C)C(=O)N[C@@H](C)C(=O)N[C@@H](CCC(N)=O)C(=O)NC(C)(C)C(=O)N[C@H](C(=O)NC(C)(C)C(=O)NCC(=O)N[C@@H](CC(C)C)C(=O)NC(C)(C)C(=O)N1CCC[C@H]1C(=O)N[C@H](C(=O)NC(C)(C)C(=O)NC(C)(C)C(=O)N[C@@H](CCC(=O)O)C(=O)N[C@@H](CCC(N)=O)C(=O)N[C@H](CO)Cc1ccccc1)C(C)C)C(C)C [ALAMETHICIN] | 49.1 µg/mL (≈ 25 µM) | – | Active | 12.3 µg/mL (≈ 6.26 µM) | – | 2 | 31% | 0% | – | – | – | – | – |
| CCN1CCN(c2cc3c(cc2F)c(=O)c(C(=O)O)cn3C2CC2)CC1 [ENROFLOXACIN] | – | 89% | Active | 0.14 µg/mL (≈ 0.39 µM) | 0.22% | 2 | – | – | 0.29 µg/mL (≈ 0.807 µM) | – | – | – | – |
| CC(C)C[C@@H]1NC(=O)[C@H](CCCN)NC(=O)[C@H](C(C)C)NC(=O)[C@@H]2CCCN2C(=O)[C@@H](Cc2ccccc2)NC(=O)[C@H](CC(C)C)NC(=O)[C@H](CCCN)NC(=O)[C@H](C(C)C)NC(=O)[C@@H]2CCCN2C(=O)[C@@H](Cc2ccccc2)NC1=O [GRAMICIDIN S] (cyclo(L[dF]PV[Orn]L[dF]PV[Orn])) | 7.1 µg/mL (≈ 6.22 µM) | – | Active | 3.6 µg/mL (≈ 3.15 µM) | – | 2 | – | – | – | 98% | 0.16% | – | – |
| CC(C)CCCCCCCCC[C@@H]1CC(=O)N[C@@H](CCC(=O)O)C(=O)N[C@@H](CC(C)C)C(=O)N[C@H](CC(C)C)C(=O)N[C@@H](C(C)C)C(=O)N[C@@H](CC(=O)O)C(=O)N[C@H](CC(C)C)C(=O)N[C@@H](CC(C)C)C(=O)O1 [SURFACTIN] (EL[dL]VD[dL]L; linker N-C via X1) | 104 µg/mL (≈ 100 µM) | – | Active | 25.9 µg/mL (≈ 25 µM) | – | 2 | – | – | – | – | – | 0.08% | 43% |
